# Test results reported in ChEMBL document CHEMBL3091313, “Amino acids derived benzoxazepines: design, synthesis and antitumor activity” (Bioorg Med Chem Lett, 2013).
# Active and inactive are the calls of the source. No cut-off for these calls is given here.
# How the values were obtained:
# MDA-MB-231 [1] = assay: Cell cycle arrest in human MDA-MB-231 cells assessed as accumulation at G2 phase at 1 uM after 24 hrs using propidium iodide staining by flow cytometry (reference value: 18.75 %); assay type: functional
# MDA-MB-231 [2] = assay: Cell cycle arrest in human MDA-MB-231 cells assessed as apoptosis at 1 uM after 24 hrs using propidium iodide staining by flow cytometry (reference value: 0.10 %); assay type: functional
# MCF7 [3] = assay: Induction of apoptosis in human MCF7 cells assessed as DNA fragmentation after 24 hrs by ELISA; assay type: functional, cell-based
# Method in brief: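 MCF-7 cells were treated with compound, with 4-OHT alongside. DNA fragmentation was quantified after 24 h and expressed relative to a positive control set at 100%. Data are mean ± SEM of three independent experiments.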
# MCF7 [4] = assay: Induction of apoptosis in human MCF7 cells assessed as PARP cleavage after 6 to 24 hrs by densitometry; assay type: functional, cell-based
# Method in brief: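 Lysates from treated MCF-7 cells were immunoblotted for PARP, and cleaved PARP was quantified by densitometry. Data are mean ± SEM of three independent experiments.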
# MCF7 [5] = assay: Induction of apoptosis in human MCF7 cells assessed as late apoptotic cells at 5 uM after 24 hrs using annexin V/PI staining by flow cytometry (reference value: 6.46 %); assay type: functional
# Method in brief: (§1)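 MCF-7 cells were exposed to vehicle or the indicated compound concentrations for 24 h. Phosphatidylserine exposure was then measured by flow cytometry after staining with FITC-labelled Annexin V and propidium iodide. Apoptotic cell fractions were read from dot plots relative to vehicle.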
# MCF7 [6] = assay: Induction of apoptosis in human MCF7 cells assessed as early apoptotic cells at 5 uM after 24 hrs using annexin V/PI staining by flow cytometry (reference value: 3.19 %); assay type: functional
# MCF7 [7] = assay: Induction of apoptosis in human MCF7 cells assessed as late apoptotic cells at 3 uM after 24 hrs using annexin V/PI staining by flow cytometry (reference value: 6.46 %); assay type: functional; method in brief: as §1
# MCF7 [8] = assay: Induction of apoptosis in human MCF7 cells assessed as early apoptotic cells at 3 uM after 24 hrs using annexin V/PI staining by flow cytometry (reference value: 3.19 %); assay type: functional
# MCF7 [9] = assay: Induction of apoptosis in human MCF7 cells assessed as late apoptotic cells at 1 uM after 24 hrs using annexin V/PI staining by flow cytometry (reference value: 6.46 %); assay type: functional; method in brief: as §1
# MCF7 [10] = assay: Induction of apoptosis in human MCF7 cells assessed as early apoptotic cells at 1 uM after 24 hrs using annexin V/PI staining by flow cytometry (reference value: 3.19 %); assay type: functional
# MDA-MB-231 [11] = assay: Antiproliferative activity against human MDA-MB-231 cells after 72 hrs by MTT assay; assay type: functional, cell-based; conditions: MDA-MB-231, 72 h
# Method in brief: (§2)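 MCF-7 (ER+ve) and MDA-MB-231 (ER-ve) breast cancer cells were exposed to compound or vehicle. Viability was read by MTT and expressed as % cell death versus vehicle, with 4-hydroxytamoxifen as positive control. IC50 came from three independent experiments, each in triplicate.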
# MDA-MB-231 [12] = assay: Antiproliferative activity against human MDA-MB-231 cells after 48 hrs by MTT assay; assay type: functional, cell-based; conditions: MDA-MB-231, 48 h; method in brief: as §2
# MCF7 [13] = assay: Antiproliferative activity against human MCF7 cells after 72 hrs by MTT assay; assay type: functional, cell-based; conditions: MCF7, 72 h; method in brief: as §2
# [14] = Cytotoxicity against rat primary calvarial osteoblasts after 24 hrs by MTT assay; assay type: cell-based; conditions: calvarial osteoblast
# Method in brief: (§3)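 Vero, HEK-293 and primary rat calvarial osteoblasts were given vehicle or a range of concentrations for 24 h. Cell death was expressed as % relative to vehicle.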
# HEK293 = assay: Cytotoxicity against HEK293 cells after 24 hrs by MTT assay; assay type: cell-based; conditions: Homo sapiens, HEK293, 72 h; in the assay text read “after 72 hrs” for “after 24 hrs”
# Vero = assay: Cytotoxicity against african green monkey Vero cells after 24 hrs by MTT assay; assay type: cell-based; conditions: chlorocebus sabaeus; method in brief: as §3
# MDA-MB-231 [15] = assay: Antiproliferative activity against human MDA-MB-231 cells after 24 hrs by MTT assay; assay type: functional, cell-based; conditions: MDA-MB-231, 24 h; method in brief: as §2
# Mus musculus = assay: Toxicity in human MCF7 cells xenografted athymic nude mouse assessed as change in body weight at 16 mg/kg/day, po for 21 days measured up to 21 days relative to vehicle-treated control; assay type: organism-based; design: route oral; conditions: in vivo, 504 h
# MCF7 [16] = assay: Induction of apoptosis in human MCF7 cells assessed as reduction in cell viability at 5 uM after 24 hrs by MTT assay in presence of zIEDT-FMK; assay type: functional, cell-based
# MCF7 [17] = assay: Induction of apoptosis in human MCF7 cells assessed as reduction in cell viability at 5 uM after 24 hrs by MTT assay in presence of zVAD-FMK; assay type: functional, cell-based
# MCF7 [18] = assay: Induction of apoptosis in human MCF7 cells assessed as caspase-3 cleavage at 5 uM after 3 hrs by immunoblotting method; assay type: functional, cell-based
# MCF7 [19] = assay: Cell cycle arrest in human MCF7 cells assessed as increase in p21 protein level at 5 uM after 12 to 24 hrs by immunoblotting method; assay type: functional, cell-based
# MCF7 [20] = assay: Cell cycle arrest in human MCF7 cells assessed as decrease in cyclin D1 mRNA level at 1 to 5 uM after 12 hrs by QRT-PCR method; assay type: functional, cell-based
# MCF7 [21] = assay: Cell cycle arrest in human MCF7 cells assessed as increase in p21 mRNA level at 1 to 5 uM after 12 hrs by QRT-PCR method; assay type: functional, cell-based
# MCF7 [22] = assay: Cell cycle arrest in human MCF7 cells assessed as apoptosis at 5 uM after 24 hrs using propidium iodide staining by flow cytometry (reference value: 0.06 %); assay type: functional
# MCF7 [23] = assay: Cell cycle arrest in human MCF7 cells assessed as accumulation at G2 phase at 3 uM after 24 hrs using propidium iodide staining by flow cytometry (reference value: 7.46 %); assay type: functional
# MCF7 [24] = assay: Cell cycle arrest in human MCF7 cells assessed as apoptosis at 3 uM after 24 hrs using propidium iodide staining by flow cytometry (reference value: 0.06 %); assay type: functional
# MCF7 [25] = assay: Cell cycle arrest in human MCF7 cells assessed as accumulation at G1 phase at 1 uM after 24 hrs using propidium iodide staining by flow cytometry (reference value: 67.73 %); assay type: functional
# MCF7 [26] = assay: Cell cycle arrest in human MCF7 cells assessed as apoptosis at 1 uM after 24 hrs using propidium iodide staining by flow cytometry (reference value: 0.06 %); assay type: functional
# MDA-MB-231 [27] = assay: Cell cycle arrest in human MDA-MB-231 cells assessed as accumulation at S phase at 5 uM after 24 hrs using propidium iodide staining by flow cytometry (reference value: 28.59 %); assay type: functional
# MDA-MB-231 [28] = assay: Cell cycle arrest in human MDA-MB-231 cells assessed as accumulation at G1 phase at 5 uM after 24 hrs using propidium iodide staining by flow cytometry (reference value: 52.67 %); assay type: functional
# MDA-MB-231 [29] = assay: Cell cycle arrest in human MDA-MB-231 cells assessed as accumulation at S phase at 3 uM after 24 hrs using propidium iodide staining by flow cytometry (reference value: 28.59 %); assay type: functional
# MDA-MB-231 [30] = assay: Cell cycle arrest in human MDA-MB-231 cells assessed as accumulation at G2 phase at 3 uM after 24 hrs using propidium iodide staining by flow cytometry (reference value: 18.75 %); assay type: functional
# MDA-MB-231 [31] = assay: Cell cycle arrest in human MDA-MB-231 cells assessed as accumulation at G1 phase at 3 uM after 24 hrs using propidium iodide staining by flow cytometry (reference value: 52.67 %); assay type: functional
smiles,measurement,setting,value
Cc1ccc(S(=O)(=O)N2Cc3ccccc3OC[C@@H]2Cc2ccc(OCCN3CCCCCC3)cc2)cc1.Cl,Activity,MDA-MB-231 [1],7.46%
same,Activity,MDA-MB-231 [2],0.6%
same,Activity,MCF7 [3],Dose-dependent effect
same,Activity,MCF7 [4],Dose-dependent effect
same,Activity,MCF7 [5],35.77%
same,Activity,MCF7 [6],42.51%
same,Activity,MCF7 [7],25.59%
same,Activity,MCF7 [8],20.74%
same,Activity,MCF7 [9],20.15%
same,Activity,MCF7 [10],15.13%
same,IC50,MDA-MB-231 [11],4.6 µM
same,IC50,MDA-MB-231 [12],5.45 µM
same,IC50,MCF7 [13],1.83 µM
same,Activity,[14],Non-toxic
same,IC50,HEK293,30 µM
same,Activity,Vero,Non-toxic
same,IC50,MDA-MB-231 [15],7.2 µM
same,Activity,Mus musculus,Non-toxic
same,Activity,MCF7 [16],Active
same,Activity,MCF7 [17],Active
same,Activity,MCF7 [18],Active
same,Activity,MCF7 [19],Active
same,Activity,MCF7 [20],Active
same,Activity,MCF7 [21],Active
same,Activity,MCF7 [22],2.86%
same,Activity,MCF7 [23],6.86%
same,Activity,MCF7 [24],0.52%
same,Activity,MCF7 [25],74.1%
same,Activity,MCF7 [26],2.59%
same,Activity,MDA-MB-231 [27],17.71%
same,Activity,MDA-MB-231 [28],75.82%
same,Activity,MDA-MB-231 [29],18.64%
same,Activity,MDA-MB-231 [30],8.08%
same,Activity,MDA-MB-231 [31],73.31%
